The nature of experiment [1]: Inhibition of human recombinant TTR Y78F mutant-mediated fibrillogenesis after 30 mins by turbidimetric assay. Summed up:
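Recombinant TTR Y78F (4 mg/mL in 20 mM potassium phosphate, 100 mM KCl, 1 mM EDTA, pH 7.6) was preincubated 30 min at 37 °C with 0−40 μM compound (final). Acid fibrillogenesis was started with pH 4.2 acetate buffer, giving final 0.4 mg/mL TTR and 5% DMSO. A340 was read every 1 min for 1.5 h at 37 °C. IC50 came from fitting initial rates to v0 = A + B·exp(−C[I]).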

Experiment [2] is filed under the species Homo sapiens. Put plainly: Inhibition of human recombinant TTR Y78F mutant-mediated fibrillogenesis at 40 uM after 30 mins by turbidimetric assay relative to control. Summed up:
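Y78F TTR turbidity assay: 30 min preincubation at 37 °C with 0−40 μM compound, then pH 4.2 acetate buffer (final 0.4 mg/mL TTR, 5% DMSO). A340 was monitored for 1.5 h at 37 °C. Initial rates were fitted to v0 = A + B·exp(−C[I]). RA% is the percentage reduction in fibril formation rate at high inhibitor concentration versus no inhibitor.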

Experiment [3] in a line: Binding affinity to human recombinant TTR Y78F mutant after 5 mins by isothermal titration calorimetry. Summed up: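 Recombinant human TTR Y78F (E. coli-expressed), 20−30 μM in cell, in 100 mM potassium phosphate, KCl, 1 mM EDTA, 5% (v/v) DMSO, pH 7.6, filtered and degassed 5 min. Titrant was 500 μM ligand in the same buffer. One 0.5−1 μL injection, then 1.5−2 μL injections every 150 s, 25 °C. Dilution blanks subtracted; isotherms fitted to a two identical-site model to give Kd.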

Turning to `Oc1c(Cl)cc(-c2cc(Cl)c(O)c(Cl)c2)cc1Cl`, in experiment [1], the IC50 was found to be 2.1 µM. Besides, the inhibition in experiment [2] worked out at 100%.
On the same counts, the results for `CC(C(=O)O)c1ccc(-c2ccccc2)c(F)c1` (stereo not given) [FLURBIPROFEN] are above 100 µM and 35%.
As to `O=C(O)c1ccccc1Nc1cccc(C(F)(F)F)c1` [FLUFENAMIC ACID], the IC50 in experiment [1] came to 6.2 µM. In addition, the inhibition in experiment [2] worked out at 89%. Further, in experiment [3], the Kd amounted to 109 nM.
`N[C@@H](Cc1cc(I)c(Oc2cc(I)c(O)c(I)c2)c(I)c1)C(=O)O` [LEVOTHYROXINE]: the inhibition in experiment [2] was determined as 80%.
Consider `O=C(O)c1ccccc1Nc1cc(Cl)cc(C(F)(F)F)c1`, for which, in experiment [1], the IC50 worked out at 6 µM. Further, the inhibition in experiment [2] worked out at 86%. The Kd in experiment [3] is 86 nM.
Consider `O=C(O)c1ccc(-c2cc(F)cc(F)c2)cc1`, for which, in experiment [1], the IC50 was found to be 10.8 µM. Further, the inhibition in experiment [2] came out at 89%.
With `O=C(O)c1cc(-c2ccc(F)cc2F)ccc1O` [DIFLUNISAL], the IC50 in experiment [1] stood at 18 µM. Also, the inhibition in experiment [2] came to 85%. Also, the Kd in experiment [3] stood at 1160 nM.
As for `O=C(O)c1cc(-c2ccc(Cl)cc2Cl)ccc1O`, the IC50 in experiment [1] came out at 12.8 µM. Besides, in experiment [2], the inhibition was 75%.
As to `O=C(O)c1cc(-c2ccc(F)cc2F)cc(Cl)c1O`, the IC50 in experiment [1] stood at 7.5 µM. Moreover, the inhibition in experiment [2] is 89%. In experiment [3], the Kd came to 375 nM.
Regarding `CC1=C(/C=C/C(C)=C/C=C/C(C)=C/C(=O)O)C(C)(C)CCC1` [TRETINOIN], the IC50 in experiment [1] is 8.1 µM. Also, the inhibition in experiment [2] was 100%.
As for `O=C(O)c1ccccc1Nc1cc(F)cc(C(F)(F)F)c1`, the IC50 in experiment [1] was found to be 6.5 µM. Besides, the inhibition in experiment [2] is 91%. In addition, the Kd in experiment [3] turned out to be 91 nM.
As for `O=C(O)c1cc(-c2ccc(F)cc2F)cc(Br)c1O`, in experiment [1], the IC50 was found to be 5.6 µM. The inhibition in experiment [2] came out at 88%. Also, the Kd in experiment [3] amounted to 194 nM.
On to `CC/C(=C(/CC)c1ccc(O)cc1)c1ccc(O)cc1` [DIETHYLSTILBESTROL], for which the IC50 in experiment [1] was found to be 16.6 µM. Besides, the inhibition in experiment [2] worked out at 67%.
On to `O=C(O)c1ccccc1Nc1cc(I)cc(C(F)(F)F)c1`, for which, in experiment [1], the IC50 was 6.4 µM. The inhibition in experiment [2] was 94%. Further, in experiment [3], the Kd was determined as 85 nM.
As to `O=C(O)c1cc(-c2ccc(F)cc2F)cc(I)c1O`, the inhibition in experiment [2] turned out to be 94%. The Kd in experiment [3] amounted to 87 nM.
Turning to `O=C(O)Cc1ccccc1Nc1c(Cl)cccc1Cl` [DICLOFENAC], the IC50 in experiment [1] is 26 µM. Moreover, in experiment [2], the inhibition was determined as 74%.
Take `Oc1ccc(/C=C/c2cc(O)cc(O)c2)cc1` [RESVERATROL]: the IC50 in experiment [1] came out at 4.5 µM. In experiment [2], the inhibition is 89%.
On the same counts, the results for `O=C(O)Cc1cc(I)c(Oc2cc(I)c(O)c(I)c2)c(I)c1` [TETRAC] are 4.8 µM and 93%.
The corresponding values for `O=[N+]([O-])c1ccc(O)c([N+](=O)[O-])c1` [2,4-DINITROPHENOL] are 20 µM and 77%.
Regarding `O=C(O)c1cc(-c2ccc(F)cc2F)cc(F)c1O`, in experiment [1], the IC50 stood at 7.6 µM. For the same compound, in experiment [2], the inhibition is 87%. In experiment [3], the Kd came out at 1120 nM.
The corresponding values for `O=C(O)c1ccccc1Nc1cc(Br)cc(C(F)(F)F)c1` are 5.9 µM, 91% and 64 nM.

Values taken from ChEMBL document CHEMBL3085733, “Modulation of the fibrillogenesis inhibition properties of two transthyretin ligands by halogenation” (J Med Chem, 2013).
